For 13 molecules, Activity and Ratio results are on record in ChEMBL document CHEMBL1152658, “Antioxidant activity of benzoxazolinonic and benzothiazolinonic derivatives in the LDL oxidation model” (2009).

Activity calls are given as the source filed them. The rule behind the calls is not given here.

The nature of experiment [1]: Cytoprotective activity against minimally oxidized LDL-induced cytotoxicity in BAEC assessed as LDH release at 10 uM treated for 24 hrs before mO-LDL challenge measured after 16 hrs by spectrometry. The format is functional, Bos taurus. Put shortly: (§1)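 BAECs (primary, bovine aorta) in DMEM with 10% newborn calf serum, glutamine, penicillin. Pretreated 24 h with drug in methanol (final 10 µM), then 16 h at 37 °C with drug plus native LDL or mO-LDL at 100 µg/mL (mO-LDL from LDL incubated at 30 °C without oxidant). Medium LDH read spectrometrically by NAD reduction, expressed as % of total LDH released by 0.1% Triton X-100; mean (SD) of two incubations in triplicate.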
Background: Release of lactate dehydrogenase indicates damage to the cell membrane.

The subject of experiment [2] is BAEC. Briefly: Cytoprotective activity against LDL-induced cytotoxicity in BAEC assessed as decrease in LDH release at 10 uM treated for 24 hrs before LDL challenge measured after 16 hrs by spectrometry. The following applies: Bos taurus. The format is functional. An outline of the steps: as §1
The test system of experiment [3] is BAEC. Nature of the experiment: Cytoprotective activity against minimally oxidized LDL-induced cytotoxicity in BAEC assessed as decrease in number of detached and shrunk cells at 10 uM treated for 24 hrs before mO-LDL challenge measured after 16 hrs by spectrometry. The format is functional, cell-based. As to conditions: Bos taurus. An outline of the steps: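 BAECs pretreated 24 h with drug (final 10 µM in methanol), then exposed 16 h at 37 °C to mO-LDL (100 µg protein/mL, air-oxidized LDL) with drug. Cells examined for morphology: contraction, cytoplasmic ramification, rounding and detachment from wells.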

Experiment [4] is described as follows: Cytoprotective activity against minimally oxidized LDL-induced cytotoxicity in BAEC assessed as cell vitality at 10 uM treated for 24 hrs before mO-LDL challenge measured after 16 hrs by MTT assay. It is filed as functional, Bos taurus. Put shortly: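 Primary bovine aortic endothelial cells grown in DMEM with 10% newborn calf serum, glutamine and penicillin. Pretreated 24 h with drug in methanol, then 16 h at 37 °C with air-oxidized LDL (100 µg protein/mL, made by incubating LDL at 30 °C without CuSO4 or AAPH) plus drug (final 10 µM). MTT (5 mg solution in PBS) added for 5 h. Formazan dissolved in dimethylformamide, A590 read, expressed as % of control wells.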
(Tetrazolium assays rely on reduction of a dye to a coloured formazan, in cell work by metabolically active cells.)

The nature of experiment [5]: Inhibition of CuSO4-induced human LDL oxidation assessed as ratio of length of lag phase of conjugated diene formation in presence of compound to untreated control at 100 uM measured every 10 mins for 8 hrs by spectrophotometry. It is filed as functional. Put shortly:
(§2)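 Human LDL taken from fasting normolipidemic volunteers by sequential NaBr density ultracentrifugation (1.019–1.063 g/mL), protein measured by Peterson method. Oxidation started with 16.6 µM CuSO4 or 2 mM AAPH, compound at 1–100 µM. Conjugated dienes read at 234 nm every 10 min for 8 h at 30 °C. R = lag phase with compound / lag phase without compound.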

Experiment [6] can be described thus: Inhibition of CuSO4-induced human LDL oxidation assessed as ratio of length of lag phase of conjugated diene formation in presence of compound to untreated control at 10 uM measured every 10 mins for 8 hrs by spectrophotometry. The format is functional. Put shortly: as §2
Experiment [7] is described as follows: Inhibition of CuSO4-induced human LDL oxidation assessed as ratio of length of lag phase of conjugated diene formation in presence of compound to untreated control at 5 uM measured every 10 mins for 8 hrs by spectrophotometry. The format is functional. Put shortly:
as §2

A short description of experiment [8]: Inhibition of AAPH-induced human LDL oxidation assessed as ratio of length of lag phase of conjugated diene formation in presence of compound to untreated control at 5 uM measured every 10 mins for 8 hrs by spectrophotometry. The format is functional. An outline of the steps:
as §2

Experiment [9] is described as follows: Inhibition of CuSO4-induced human LDL oxidation assessed as length of lag phase of conjugated diene formation measured every 10 mins for 8 hrs by spectrophotometry. The format is functional. Put shortly: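 Human LDL (NaBr density ultracentrifugation, 1.019–1.063 g/mL) oxidized with 16.6 µM CuSO4 at 30 °C. Diene conjugation followed at 234 nm every 10 min for 8 h. Lag-phase length taken from the kinetic curves.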

Turning to `CCCN1CCc2cc(O)c(NC)cc2C1c1cccc(O)c1` (stereo not given), the values for the Activity in experiment [1] and in experiment [4] were 14.1% and 90%, respectively. Besides, the outcome in the experiment with BAEC [2] was inactive. Further, the outcome in the experiment with BAEC [3] was Active.
For the molecule `CCCN1CCc2c([nH]c3ccc(CC)cc23)C1c1cccc(OC)c1.Cl` (stereo not given), the Ratio in experiment [5] was over 5; in experiment [6], over 5; in experiment [7], 1.6; in [8] it was 1.5. In addition, the Activity result in [9] is “Dose-dependent effect”; in experiment [1], 15.32%; in experiment [4], 90%. Besides, in the experiment on BAEC [2], the result was inactive. The result in the experiment with BAEC [3] was Active.
In the case of `CCCN1CCc2cc3oc(=O)n(C)c3cc2C1c1cccc(OC)c1` (stereo not given), the values for the Ratio in [5], in experiment [6] and in experiment [7] were over 5, 3.3 and 1.5, respectively. Moreover, the Activity entry in [9] is “Dose-dependent effect”; in experiment [4], 90%. Further, the outcome in the experiment on BAEC [2] was inactive. Besides, in the experiment with BAEC [3], the outcome was Active.
With `COc1ccc2[nH]cc(CCNC(C)=O)c2c1` [MELATONIN], the Ratio in experiment [5] was 1.5. For the same molecule, the Activity result in experiment [9] was “Dose-dependent effect”; in [4], 90%. The outcome in the experiment with BAEC [2] was inactive. Further, the outcome with BAEC [3] was Active.
Take `CCCCCCCCCN1CCc2cc3oc(=O)n(C)c3cc2C1c1cccc(OC)c1` (stereo not given): the figures for the Ratio in [5], in experiment [6] and in experiment [7] were over 5, 3.8 and 1.7, respectively. The Activity result in [9] is “Dose-dependent effect”; in experiment [4] it was 90%. Further, the outcome in the experiment on BAEC [2] was inactive. The outcome in the experiment on BAEC [3] was Active.
In the case of `COc1cccc(C2NCCc3cc4sc(=O)n(C)c4cc32)c1` (stereo not given), the Ratio is over 5 in experiment [5], over 5 in experiment [6], 2.1 in experiment [7] and 2 in experiment [8]. The Activity entry is “Dose-dependent effect” in experiment [9], 14.5% in experiment [1] and 90% in experiment [4]. Besides, the outcome in the experiment on BAEC [2] was inactive. Moreover, in the experiment on BAEC [3], the outcome was Active.
As for `COc1cccc(C2=NCCc3cc4oc(=O)n(C)c4cc32)c1`, the Ratio in experiment [5] was over 5; in [6], 1.8; in experiment [7], 1. Also, the Activity result is “Dose-dependent effect” in experiment [9] and 90% in [4]. Further, in the experiment with BAEC [2], the outcome was inactive. Moreover, the result with BAEC [3] was Active.
With `COc1cccc(C2=NCCc3cc4sc(=O)n(C)c4cc32)c1`, the Ratio was over 5 in [5], over 5 in experiment [6], 2.5 in experiment [7] and 2.5 in experiment [8]. For the same molecule, the values for the Activity entry in [9], in experiment [1] and in experiment [4] were “Dose-dependent effect”, 14.12% and 90%, respectively. In addition, the result in the experiment on BAEC [2] was inactive. Moreover, the outcome with BAEC [3] was Active.
Turning to `COc1cccc(C2NCCc3cc4oc(=O)n(C)c4cc32)c1` (stereo not given), the Ratio in [5] is over 5; in experiment [6], 1.8; in experiment [7], 1. For the same molecule, the Activity result was “Dose-dependent effect” in [9] and 90% in experiment [4]. Also, the outcome in the experiment on BAEC [2] was inactive. Further, the outcome with BAEC [3] was Active.
In the case of `CCCN1CCc2cc3sc(=O)n(C)c3cc2C1c1cccc(OC)c1` (stereo not given), the Ratio in experiment [5] was over 5; in experiment [6], over 5; in [7] it was 2.1; in experiment [8] it was 1.9. The results for the Activity entry in experiment [9], in experiment [1] and in [4] were “Dose-dependent effect”, 14.6% and 90%, respectively. The outcome in the experiment with BAEC [2] was inactive. For the same molecule, the result in the experiment with BAEC [3] was Active.
With `CCCN1CCc2cc3oc(=O)n(C)c3cc2C1c1cccc(O)c1` (stereo not given), the Ratio in [5] was over 5; in experiment [6], over 5; in experiment [7] it was 2.5; in [8] it was 2.4. Also, the Activity result in experiment [9] is “Dose-dependent effect”; in [1] it was 13.5%; in experiment [4], 90%. Further, in the experiment with BAEC [2], the result was inactive. Also, the result in the experiment with BAEC [3] was Active.
With `COc1ccc2[nH]c(=O)oc2c1` [COIXOL], the Ratio in experiment [5] was 1.5. The Activity entry in experiment [9] was “Dose-dependent effect”; in experiment [4], 90%. The result with BAEC [2] was inactive.
Regarding `CCCN1CCc2cc(O)c(NC)cc2C1c1cccc(OC)c1` (stereo not given), the Ratio was over 5 in experiment [5], over 5 in experiment [6], 3.2 in [7] and 3.3 in experiment [8]. For the same molecule, the Activity entry in experiment [9] was “Dose-dependent effect”; in experiment [1] it was 13.2%; in experiment [4], 90%. In addition, in the experiment on BAEC [2], the outcome was inactive. For the same molecule, the outcome with BAEC [3] was Active.
